The term GI50 denotes the concentration that inhibits growth by half. The low end stands for more potent growth inhibition, the high end for less potent growth inhibition.

Here are results for 24 compounds from ChEMBL document CHEMBL1147131, “Investigation of the lactam side chain length necessary for optimal indenoisoquinoline topoisomerase I inhibition and cytotoxicity in human cancer cell cultures” (J Med Chem, 2007).

One series deals with SF-268. The series is described as follows: Cytotoxicity against human SF268 cells. It counts as functional.
Series [1] in a line: Cytotoxicity against human HOP62 cells. In kind it is cell-based. To be noted: HOP-62 cells.
A short description of series [2]: Cytotoxicity against human UACC62 cells. In kind it is cell-based. The note with it: UACC-62 cells.
Series [3] can be described thus: Cytotoxicity against human OVCAR-3 cells. It counts as cell-based.
A short description of series [4]: Cytotoxicity against human SN12C cells. It counts as cell-based.
The nature of series [5]: Cytotoxicity against human DU145 cells. To be noted: DU-145 cells. In kind it is cell-based.
A short description of series [6]: Cytotoxicity against human […] cells. It counts as cell-based.
Series [7] in a line: Cytotoxicity against human HCT116 cells. It counts as cell-based. To be noted: HCT-116 cells.
For series [8], the target named is T1, DNA topoisomerase 1 (Homo sapiens) (UniProt P11387).
T1 sequence (whole entry): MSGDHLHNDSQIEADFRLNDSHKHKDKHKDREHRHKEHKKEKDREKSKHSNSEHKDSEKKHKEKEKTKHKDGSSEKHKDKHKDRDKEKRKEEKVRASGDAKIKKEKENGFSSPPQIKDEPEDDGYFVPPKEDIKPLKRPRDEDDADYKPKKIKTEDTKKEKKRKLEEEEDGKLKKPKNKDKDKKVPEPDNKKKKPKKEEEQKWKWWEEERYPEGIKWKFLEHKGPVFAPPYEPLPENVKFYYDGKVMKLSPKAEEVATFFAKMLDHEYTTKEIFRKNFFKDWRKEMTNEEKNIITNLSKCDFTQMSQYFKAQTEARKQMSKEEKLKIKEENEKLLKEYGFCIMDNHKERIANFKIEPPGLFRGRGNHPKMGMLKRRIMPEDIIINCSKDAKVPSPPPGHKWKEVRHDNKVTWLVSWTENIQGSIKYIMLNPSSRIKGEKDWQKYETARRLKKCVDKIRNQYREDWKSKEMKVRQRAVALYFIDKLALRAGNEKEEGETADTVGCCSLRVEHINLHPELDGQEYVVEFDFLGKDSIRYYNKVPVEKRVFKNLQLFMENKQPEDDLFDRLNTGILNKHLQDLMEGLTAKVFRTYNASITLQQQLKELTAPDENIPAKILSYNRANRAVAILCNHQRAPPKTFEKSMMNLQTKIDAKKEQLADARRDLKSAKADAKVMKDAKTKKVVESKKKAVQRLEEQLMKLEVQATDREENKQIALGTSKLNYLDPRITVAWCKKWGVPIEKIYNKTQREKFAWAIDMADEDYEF
Description: Inhibition of human recombinant topoisomerase 1-mediated DNA cleavage after 30 mins. The essentials:
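Human recombinant Top1 purified from baculovirus. Substrate: 161 bp PvuII/HindIII fragment of pBluescript SK(−), 3′-end labeled at the HindIII site by Klenow fill-in with [α-32P]-dGTP. About 50,000 dpm per reaction, incubated with Top1 plus drug for 30 min at 22 °C. Stopped with SDS (0.5% final). Run on denaturing 16% polyacrylamide/7 M urea gels and phosphorimaged. Cleavage scored semi-quantitatively (+ scale) against the parent indenoisoquinoline.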

The structures appear in SMILES notation. Active and inactive are the calls of the source. The rule behind the calls is not given here. Where only a bound is given, the exact number is not on record here.

Consider `CC(C)(C)OC(=O)NCCCCCCCCCn1c2c(c3ccccc3c1=O)C(=O)c1ccccc1-2`, for which the GI50 with SF-268 is 17.8 µM; in series [1] it was 24.5 µM; in series [2], 17.4 µM; in [3], 28.8 µM; in [4] it was 77.6 µM; in series [5], greater than 100 µM. The compound also returned a GI50 in series [6] greater than 100 µM.
For `COc1cc2c3c(n(CCCNCCNCCN)c(=O)c2cc1OC)-c1cc2c(cc1C3=O)OCO2`, the GI50 came out at 2.8 µM in [1]; 0.9 µM in series [7]; 2.6 µM in series [2]; 1.7 µM in [3]; 2.5 µM in series [4]; 1.2 µM in series [5]. The GI50 in [6] worked out at 2.7 µM.
For `NCCCCCCn1c2c(c3ccccc3c1=O)C(=O)c1ccccc1-2`, the concentration for 50% growth inhibition (GI50) with SF-268 is 1.23 µM; in series [1], 1.29 µM; in series [7] it was 0.912 µM; in series [2], 1.62 µM; in [3], 2 µM; in [4], 1.32 µM. The GI50 in series [5] is 0.603 µM; in series [6], 2.04 µM.
On to `O=C1c2ccccc2-c2c1c1ccccc1c(=O)n2CCc1cccnc1`, for which the GI50 with SF-268 is 27.5 µM; in series [1], 28.8 µM; in [2], 89.1 µM; in series [3] it was greater than 100 µM; in [4], greater than 100 µM; in [5], 81.3 µM. The compound also displayed a GI50 in [6] of 4.57 µM. Moreover, the outcome in series [8] was inactive.
For `NCCCCCCCn1c2c(c3ccccc3c1=O)C(=O)c1ccccc1-2`, the GI50 worked out at 1.78 µM with SF-268; 1.2 µM in series [1]; 1.26 µM in series [7]; 2 µM in [2]; 1.7 µM in series [3]; 1.66 µM in series [4]. For the same compound, the GI50 was determined as 0.832 µM in series [5] and 2.24 µM in [6]. Besides, the result in series [8] was inactive.
Take `CC(C)(C)OC(=O)NCCCCCCCn1c2c(c3ccccc3c1=O)C(=O)c1ccccc1-2`: the GI50 in the series with SF-268 was 20.9 µM; in series [7], 17.4 µM; in [2], 20 µM; in [3] it was 33.9 µM; in series [4] it was 74.1 µM; in series [5], 31.6 µM. The same compound had a GI50 in series [6] of 81.3 µM. The outcome in series [8] was inactive.
For the compound `O=C1c2ccccc2-c2c1c1ccccc1c(=O)n2CCc1ccccn1`, the GI50 is 17.4 µM in the series with SF-268; 21.4 µM in [1]; 27.5 µM in series [2]; greater than 100 µM in [3]; 77.6 µM in series [4]; 74.1 µM in series [5]. In addition, the GI50 in series [6] worked out at 5.13 µM. Moreover, the result in series [8] was inactive.
Regarding `NCCCn1c2c(c3ccccc3c1=O)C(=O)c1ccccc1-2`, the GI50 turned out to be 0.25 µM in the series on SF-268; 0.2 µM in series [1]; 0.18 µM in series [7]; 0.26 µM in series [2]; 1.38 µM in [3]; 0.16 µM in [4]. Besides, the GI50 amounted to 0.22 µM in series [5] and 0.78 µM in series [6].
Consider `O=C1c2ccccc2-c2c1c1ccccc1c(=O)n2Cc1cccnc1`, for which the GI50 in the series on SF-268 stood at 6.76 µM; in series [1] it was 7.59 µM; in series [2], 8.71 µM; in series [3], 13.8 µM; in [4] it was 13.8 µM; in series [5], 13.8 µM. In [6], this compound gave a GI50 of 42.7 µM.
In the case of `O=C1c2ccccc2-c2c1c1ccccc1c(=O)n2Cc1ccccn1`, the GI50 is 12.3 µM in the series on SF-268; 11.2 µM in series [1]; 10.7 µM in [2]; 13.8 µM in series [3]; 28.2 µM in series [4]; 13.5 µM in series [5]. The compound also gave a GI50 in series [6] of 3.09 µM. Besides, the result in [8] was inactive.
`CC(C)(C)OC(=O)NCCCCCCCCn1c2c(c3ccccc3c1=O)C(=O)c1ccccc1-2`: the GI50 in the series on SF-268 was 8.71 µM; in series [1], 10.7 µM; in [7], 25.7 µM; in [2] it was 15.5 µM; in [4], greater than 50.1 µM; in [5], greater than 50.1 µM. In series [6], this compound displayed a GI50 greater than 50.1 µM. In series [8], the result was inactive.
For the compound `NCCCCn1c2c(c3ccccc3c1=O)C(=O)c1ccccc1-2`, the GI50 came to 0.1 µM in the series with SF-268; 0.08 µM in [1]; 0.1 µM in series [7]; 0.05 µM in [2]; 0.52 µM in [3]; 0.04 µM in series [4]. In addition, the GI50 came to 0.01 µM in series [5] and 0.84 µM in [6].
Regarding `CC(C)(C)OC(=O)NCCCCCCCCCCCCn1c2c(c3ccccc3c1=O)C(=O)c1ccccc1-2`, the GI50 with SF-268 was 20.4 µM; in [1] it was 32.4 µM; in series [7], greater than 100 µM; in series [2] it was 27.5 µM; in series [3] it was greater than 100 µM; in series [4], greater than 100 µM. Besides, the values for the GI50 in series [5] and in series [6] were 91.2 µM and greater than 100 µM, respectively.
For the compound `CC(C)(C)OC(=O)NCCCCCCCCCCn1c2c(c3ccccc3c1=O)C(=O)c1ccccc1-2`, the GI50 in the series with SF-268 is 42.7 µM; in series [1] it was 28.8 µM; in series [7], 60.3 µM; in [2], 43.6 µM; in series [3], greater than 100 µM; in series [4], greater than 100 µM. Besides, the GI50 in [5] is 97.7 µM; in series [6], greater than 100 µM. In addition, the result in series [8] was inactive.
Consider `NCCn1c2c(c3ccccc3c1=O)C(=O)c1ccccc1-2`, for which the concentration for 50% growth inhibition (GI50) amounted to 0.21 µM in the series on SF-268; 0.62 µM in [1]; 0.27 µM in [7]; 0.92 µM in series [2]; 0.71 µM in series [3]; 0.49 µM in series [4]. Moreover, the GI50 in series [5] worked out at 0.76 µM; in series [6], 0.92 µM.
Take `COc1cc2c3c(n(CCCNCCNCCCN)c(=O)c2cc1OC)-c1cc2c(cc1C3=O)OCO2`: the GI50 in [1] is 2.9 µM; in series [7], 1.3 µM; in [2], 1.9 µM; in [3], 8.1 µM; in series [4], 1.7 µM; in series [5], 4.6 µM. Also, the GI50 in series [6] amounted to 3.4 µM.
For the compound `CC[C@@]1(O)C(=O)OCc2c1cc1n(c2=O)Cc2cc3ccccc3nc2-1` [CAMPTOTHECIN], the concentration for 50% growth inhibition (GI50) with SF-268 was 0.01 µM; in series [6], 0.04 µM.
As for `CC(C)(C)OC(=O)NCCCCCCCCCCCn1c2c(c3ccccc3c1=O)C(=O)c1ccccc1-2`, the GI50 is 29.5 µM with SF-268; 20.9 µM in series [1]; 35.5 µM in series [7]; 24 µM in series [2]; 70.8 µM in [3]; greater than 100 µM in series [4]. The results for the GI50 in [5] and in series [6] were 91.2 µM and greater than 100 µM, respectively.
As to `COc1cc2c3c(n(CCCNCCCNCCCN)c(=O)c2cc1OC)-c1cc2c(cc1C3=O)OCO2`, the GI50 in [7] is 43 µM; in series [2] it was 44 µM; in series [3], 0.88 µM; in series [4], 33 µM; in series [5], greater than 100 µM; in series [6] it was 68 µM.
`COc1cc2c3c(n(C)c(=O)c2cc1OC)-c1cc2c(cc1C3=O)OCO2` yielded a GI50 in [6] of 96 µM.
As for `NCCCCCCCCCCCn1c2c(c3ccccc3c1=O)C(=O)c1ccccc1-2`, the GI50 amounted to 2.04 µM in the series on SF-268; 2.19 µM in [1]; 1.91 µM in series [7]; 1.7 µM in series [2]; 2.09 µM in series [3]; 2 µM in series [4]. The GI50 is 4.57 µM in [5] and 11 µM in series [6].
Consider `NCCCCCCCCn1c2c(c3ccccc3c1=O)C(=O)c1ccccc1-2`, for which the GI50 with SF-268 amounted to 2.82 µM; in series [1] it was 2.14 µM; in series [7], 1.66 µM; in series [2], 3.8 µM; in series [3], 3.47 µM; in series [4], 3.47 µM. For the same compound, the GI50 in [5] was 3.39 µM; in series [6] it was 5.62 µM.
As for `COc1cc2c3c(n(CCCNCCCNCCN)c(=O)c2cc1OC)-c1cc2c(cc1C3=O)OCO2`, the GI50 in series [7] was 23 µM; in series [2] it was 37 µM; in [3] it was 20 µM; in [4], 20 µM; in [5] it was 52 µM; in series [6] it was 38 µM.
`NCCCCCCCCCCCCn1c2c(c3ccccc3c1=O)C(=O)c1ccccc1-2`: the GI50 was 18.2 µM with SF-268; 17 µM in [1]; 14.8 µM in series [2]; 17.8 µM in [3]; 13.5 µM in series [4]; 19.1 µM in series [5]. Moreover, the GI50 in series [6] came out at 19.5 µM.
